In ChEMBL document CHEMBL4229342, “Synthesis of novel proxyphylline derivatives with dual Anti-Candida albicans and anticancer activity” (Eur J Med Chem, 2018):

The compounds below were run on Candida albicans (assay: Growth inhibition of Candida albicans ATCC 90028 at 2 ug/ml incubated for 4 hrs at 35 degC by broth microdilution method relative to control). Details: ATCC 90028, 4 h, read-out: GI.
Type: functional
In the case of `CC(Cn1cnc2c1c(=O)n(C)c(=O)n2C)OC(=O)CC(=O)c1ccc(F)cc1` (centres undefined), the inhibition of growth at 2 µg/mL is reported as 99.3%.

These compounds were tested on Candida albicans (assay: Growth inhibition of Candida albicans ATCC 90028 at 0.0625 ug/ml incubated for 4 hrs at 35 degC by broth microdilution method relative to control). Details: ATCC 90028, 4 h, read-out: GI.
Type: functional
`CC(Cn1cnc2c1c(=O)n(C)c(=O)n2C)OC(=O)CC(=O)c1ccc(F)cc1` (centres undefined) gave an inhibition of growth at 0.0625 µg/mL of 99.3%.

The compounds below were run on Candida albicans (assay: Growth inhibition of Candida albicans ATCC 90028 at 1 ug/ml incubated for 18 hrs at 35 degC by broth microdilution method relative to control). Details: ATCC 90028, 18 h, read-out: GI.
Type: functional
Work on `CC(Cn1cnc2c1c(=O)n(C)c(=O)n2C)OC(=O)CC(=O)c1ccc(F)cc1` (centres undefined) yielded an inhibition of growth at 1 µg/mL of 100%.

The compounds below were run on Candida albicans (assay: Fungicidal activity against Candida albicans ATCC 90028 assessed as log reduction in cell viability at 16 ug/ml after 48 hrs at 35 degC). Details: not given.
Type: functional
Procedure, shortened: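 MFC assay on C. albicans ATCC 90028 following M27-A3, at the molar equivalent of 16 µg/mL. CFU of treated cells were compared with CFU of the untreated inoculum. Activity is given as lg R = lg CFU/mL control − lg CFU/mL treated, and lg R ≥3 was defined as fungicidal. Values are means of two independent experiments.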
`CC(Cn1cnc2c1c(=O)n(C)c(=O)n2C)OC(=O)CC(=O)c1ccc(F)cc1` (centres undefined) was tested, and the “log(activity)” value was 0.9.

The compounds below were run on MCF7 (assay: Antiproliferative activity against human MCF7 cells assessed as cell viability at 200 uM after 72 hrs by MTT assay). Details: MCF7, 72 h, read-out: Activity.
Type: functional
Procedure, shortened: (§1)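 MTT viability assay in CCRF-CEM and MCF-7 cells after 72 h exposure at 25, 50, 100 and 200 µM. Results are relative to control cells without inhibitor in 0.5% DMSO. Done in triplicate; values are means ± SD of three independent experiments.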
Work on `CC(Cn1cnc2c1c(=O)n(C)c(=O)n2C)OC(=O)CC(=O)c1ccc(F)cc1` (centres undefined) yielded a viability at 200 µM of 76.8%.

These compounds were tested on Candida albicans (assay: Growth inhibition of Candida albicans ATCC 90028 at 2 ug/ml incubated for 18 hrs at 35 degC by broth microdilution method relative to control). Details: ATCC 90028, 18 h, read-out: GI.
Type: functional
`CC(Cn1cnc2c1c(=O)n(C)c(=O)n2C)OC(=O)CC(=O)c1ccc(F)cc1` (centres undefined) showed an inhibition of growth at 2 µg/mL of 100%.

Each compound was assayed on Candida albicans (assay: Growth inhibition of Candida albicans ATCC 90028 at 8 ug/ml incubated for 4 hrs at 35 degC by broth microdilution method relative to control). Details: ATCC 90028, 4 h, read-out: GI.
Type: functional
Compound `CC(Cn1cnc2c1c(=O)n(C)c(=O)n2C)OC(=O)CC(=O)c1ccc(F)cc1` (centres undefined) has an inhibition of growth at 8 µg/mL of 99.4%.

The compounds below were run on Candida albicans (assay: Growth inhibition of Candida albicans ATCC 90028 at 4 ug/ml incubated for 18 hrs at 35 degC by broth microdilution method relative to control). Details: ATCC 90028, 18 h, read-out: GI.
Type: functional
With `CC(Cn1cnc2c1c(=O)n(C)c(=O)n2C)OC(=O)CC(=O)c1ccc(F)cc1` (centres undefined) the inhibition of growth at 4 µg/mL was 100%.

Each compound was assayed on Candida albicans (assay: Growth inhibition of Candida albicans ATCC 90028 at 0.5 ug/ml incubated for 4 hrs at 35 degC by broth microdilution method relative to control). Details: ATCC 90028, 4 h, read-out: GI.
Type: functional
In the case of `CC(Cn1cnc2c1c(=O)n(C)c(=O)n2C)OC(=O)CC(=O)c1ccc(F)cc1` (centres undefined), the inhibition of growth at 0.5 µg/mL is reported as 99.3%.

These compounds were tested on MCF7 (assay: Antiproliferative activity against human MCF7 cells assessed as cell viability at 100 uM after 72 hrs by MTT assay). Details: MCF7, 72 h, read-out: Activity.
Type: functional
Procedure, shortened: as §1
Work on `CC(Cn1cnc2c1c(=O)n(C)c(=O)n2C)OC(=O)CC(=O)c1ccc(F)cc1` (centres undefined) yielded a viability at 100 µM of 83.8%.

What follows are compounds tested on CCRF-CEM (assay: Antiproliferative activity against human CCRF-CEM cells assessed as cell viability at 100 uM after 72 hrs by MTT assay). Details: read-out: Activity.
Type: functional
Procedure, shortened: as §1
For `CC(Cn1cnc2c1c(=O)n(C)c(=O)n2C)OC(=O)CC(=O)c1ccc(F)cc1` (centres undefined), the viability at 100 µM was 43.8%.

The compounds below were run on CCRF-CEM (assay: Antiproliferative activity against human CCRF-CEM cells assessed as cell viability at 200 uM after 72 hrs by MTT assay). Details: read-out: Activity.
Type: functional
Procedure, shortened: as §1
For `CC(Cn1cnc2c1c(=O)n(C)c(=O)n2C)OC(=O)CC(=O)c1ccc(F)cc1` (centres undefined), the viability at 200 µM was 20.1%.

These compounds were tested on Candida albicans (assay: Growth inhibition of Candida albicans ATCC 90028 at 0.0625 ug/ml incubated for 18 hrs at 35 degC by broth microdilution method relative to control). Details: ATCC 90028, 18 h, read-out: GI.
Type: functional
`CC(Cn1cnc2c1c(=O)n(C)c(=O)n2C)OC(=O)CC(=O)c1ccc(F)cc1` (centres undefined) showed an inhibition of growth at 0.0625 µg/mL of 99.9%.

What follows are compounds tested on Candida albicans (assay: Growth inhibition of Candida albicans ATCC 90028 at 0.125 ug/ml incubated for 4 hrs at 35 degC by broth microdilution method relative to control). Details: ATCC 90028, 4 h, read-out: GI.
Type: functional
With `CC(Cn1cnc2c1c(=O)n(C)c(=O)n2C)OC(=O)CC(=O)c1ccc(F)cc1` (centres undefined) the inhibition of growth at 0.125 µg/mL was 99.5%.

These compounds were tested on CCRF-CEM (assay: Antiproliferative activity against human CCRF-CEM cells assessed as cell viability at 25 uM after 72 hrs by MTT assay). Details: read-out: Activity.
Type: functional
Procedure, shortened: as §1
Compound `CC(Cn1cnc2c1c(=O)n(C)c(=O)n2C)OC(=O)CC(=O)c1ccc(F)cc1` (centres undefined) has a viability at 25 µM of 83.5%.

These compounds were tested on Candida albicans (assay: Growth inhibition of Candida albicans ATCC 90028 at 8 ug/ml incubated for 48 hrs at 35 degC by broth microdilution method relative to control). Details: ATCC 90028, 48 h, read-out: GI.
Type: functional
With `CC(Cn1cnc2c1c(=O)n(C)c(=O)n2C)OC(=O)CC(=O)c1ccc(F)cc1` (centres undefined) the inhibition of growth at 8 µg/mL was 99.3%.

These compounds were tested on Candida albicans (assay: Growth inhibition of Candida albicans ATCC 90028 at 16 ug/ml incubated for 48 hrs at 35 degC by broth microdilution method relative to control). Details: ATCC 90028, 48 h, read-out: GI.
Type: functional
`CC(Cn1cnc2c1c(=O)n(C)c(=O)n2C)OC(=O)CC(=O)c1ccc(F)cc1` (centres undefined) showed an inhibition of growth at 16 µg/mL of 99.7%.

Each compound was assayed on MCF7 (assay: Antiproliferative activity against human MCF7 cells assessed as cell viability at 25 uM after 72 hrs by MTT assay). Details: MCF7, 72 h, read-out: Activity.
Type: functional
Procedure, shortened: as §1
Work on `CC(Cn1cnc2c1c(=O)n(C)c(=O)n2C)OC(=O)CC(=O)c1ccc(F)cc1` (centres undefined) yielded a viability at 25 µM of 88.5%.

These compounds were tested on Candida albicans (assay: Growth inhibition of Candida albicans ATCC 90028 at 8 ug/ml incubated for 18 hrs at 35 degC by broth microdilution method relative to control). Details: ATCC 90028, 18 h, read-out: GI.
Type: functional
Work on `CC(Cn1cnc2c1c(=O)n(C)c(=O)n2C)OC(=O)CC(=O)c1ccc(F)cc1` (centres undefined) yielded an inhibition of growth at 8 µg/mL of 99.8%.

These compounds were tested on Candida albicans (assay: Growth inhibition of Candida albicans ATCC 90028 at 0.125 ug/ml incubated for 18 hrs at 35 degC by broth microdilution method relative to control). Details: ATCC 90028, 18 h, read-out: GI.
Type: functional
`CC(Cn1cnc2c1c(=O)n(C)c(=O)n2C)OC(=O)CC(=O)c1ccc(F)cc1` (centres undefined) gave an inhibition of growth at 0.125 µg/mL of 99.8%.

Each compound was assayed on Candida albicans (assay: Growth inhibition of Candida albicans ATCC 90028 at 0.5 ug/ml incubated for 18 hrs at 35 degC by broth microdilution method relative to control). Details: ATCC 90028, 18 h, read-out: GI.
Type: functional
Work on `CC(Cn1cnc2c1c(=O)n(C)c(=O)n2C)OC(=O)CC(=O)c1ccc(F)cc1` (centres undefined) yielded an inhibition of growth at 0.5 µg/mL of 99.7%.

Each compound was assayed on Candida albicans (assay: Growth inhibition of Candida albicans ATCC 90028 at 0.25 ug/ml incubated for 4 hrs at 35 degC by broth microdilution method relative to control). Details: ATCC 90028, 4 h, read-out: GI.
Type: functional
`CC(Cn1cnc2c1c(=O)n(C)c(=O)n2C)OC(=O)CC(=O)c1ccc(F)cc1` (centres undefined) was tested, and the inhibition of growth at 0.25 µg/mL was 99.3%.

The compounds below were run on Candida albicans (assay: Growth inhibition of Candida albicans ATCC 90028 at 1 ug/ml incubated for 4 hrs at 35 degC by broth microdilution method relative to control). Details: ATCC 90028, 4 h, read-out: GI.
Type: functional
`CC(Cn1cnc2c1c(=O)n(C)c(=O)n2C)OC(=O)CC(=O)c1ccc(F)cc1` (centres undefined) gave an inhibition of growth at 1 µg/mL of 100%.

Each compound was assayed on CCRF-CEM (assay: Antiproliferative activity against human CCRF-CEM cells assessed as cell viability at 50 uM after 72 hrs by MTT assay). Details: read-out: Activity.
Type: functional
Procedure, shortened: as §1
With `CC(Cn1cnc2c1c(=O)n(C)c(=O)n2C)OC(=O)CC(=O)c1ccc(F)cc1` (centres undefined) the viability at 50 µM was 51.1%.

What follows are compounds tested on MCF7 (assay: Antiproliferative activity against human MCF7 cells assessed as cell viability at 50 uM after 72 hrs by MTT assay). Details: MCF7, 72 h, read-out: Activity.
Type: functional
Procedure, shortened: as §1
`CC(Cn1cnc2c1c(=O)n(C)c(=O)n2C)OC(=O)CC(=O)c1ccc(F)cc1` (centres undefined) was tested, and the viability at 50 µM was 77.9%.

The compounds below were run on Candida albicans (assay: Growth inhibition of Candida albicans ATCC 90028 at 0.25 ug/ml incubated for 18 hrs at 35 degC by broth microdilution method relative to control). Details: ATCC 90028, 18 h, read-out: GI.
Type: functional
`CC(Cn1cnc2c1c(=O)n(C)c(=O)n2C)OC(=O)CC(=O)c1ccc(F)cc1` (centres undefined) was tested, and the inhibition of growth at 0.25 µg/mL was 99.7%.

The compounds below were run on Candida albicans (assay: Growth inhibition of Candida albicans ATCC 90028 at 16 ug/ml incubated for 18 hrs at 35 degC by broth microdilution method relative to control). Details: ATCC 90028, 18 h, read-out: GI.
Type: functional
In the case of `CC(Cn1cnc2c1c(=O)n(C)c(=O)n2C)OC(=O)CC(=O)c1ccc(F)cc1` (centres undefined), the inhibition of growth at 16 µg/mL is reported as 100%.

What follows are compounds tested on Candida albicans (assay: Growth inhibition of Candida albicans ATCC 90028 at 0.0313 ug/ml incubated for 4 hrs at 35 degC by broth microdilution method relative to control). Details: ATCC 90028, 4 h, read-out: GI.
Type: functional
`CC(Cn1cnc2c1c(=O)n(C)c(=O)n2C)OC(=O)CC(=O)c1ccc(F)cc1` (centres undefined) showed an inhibition of growth at 0.0313 µg/mL of 98.9%.

What follows are compounds tested on Candida albicans (assay: Growth inhibition of Candida albicans ATCC 90028 at 0.0313 ug/ml incubated for 18 hrs at 35 degC by broth microdilution method relative to control). Details: ATCC 90028, 18 h, read-out: GI.
Type: functional
`CC(Cn1cnc2c1c(=O)n(C)c(=O)n2C)OC(=O)CC(=O)c1ccc(F)cc1` (centres undefined) gave an inhibition of growth at 0.0313 µg/mL of 99.7%.
